# According to publication PMC4887080 (Journal of nuclear medicine : official publication, Society …, 2016):
# Key:
# [1] = tested on: VLA-4-positive 5TGM1-GFP murine myeloma cells; assay: Flow cytometry binding of LLP2A-Cy5 to 5TGM1-GFP cells; format: cell-based, mouse; conditions: coincubated at similar concentrations, P < 0.05
# [2] = tested on: human MM cell lines H929, RPMI-8226, OPM2; assay: Flow cytometry binding of LLP2A-Cy5 to human MM cell lines; format: cell-based
# VLA-4 [3] = target: T1, VLA-4 (Mus musculus, UniProt P09055+Q00651); format: in vivo, KaLwRij mouse
# [4] = format: in vivo, BALB/c mice
# Summary of the method: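 BALB/c mice received 0.78 MBq of 64Cu tracer, with sampling at 1, 2, 4, 12, 24 and 48 h. The last group was kept in metabolic cages to collect excreted urine and feces. Time–activity curves for urine excretion and blood clearance were built as percentage injected activity. Urine residence time used a 1-h void assumption.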
# [5] = Human radiation dose estimates extrapolated from mouse biodistribution; format: in vivo, BALB/c mice, scaled to adult human male model
# Summary of the method: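 64Cu tracer biodistribution in normal BALB/c mice given 0.78 MBq. Organs were collected at 1, 2, 4, 12, 24 and 48 h, and %ID/g was decay-corrected. A final group was housed in metabolic cages to collect urine and feces. Organ residence times (2-h void; 1-h void scenario also run) were scaled to human organ weight for the adult male model. Maximum injection assumes a 50 mGy bladder-wall limit. Mean ± SD.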
# VLA-4 [6] = target: T1, VLA-4; assay: PET uptake in tumor-free α4 -/- mice vs wild-type KaLwRij mice; format: in vivo; conditions: tumor-free α4 -/- mice compared with age-matched wild-type KaLwRij mice
# T1 sequence (Q00651 40-1039 limits assumed): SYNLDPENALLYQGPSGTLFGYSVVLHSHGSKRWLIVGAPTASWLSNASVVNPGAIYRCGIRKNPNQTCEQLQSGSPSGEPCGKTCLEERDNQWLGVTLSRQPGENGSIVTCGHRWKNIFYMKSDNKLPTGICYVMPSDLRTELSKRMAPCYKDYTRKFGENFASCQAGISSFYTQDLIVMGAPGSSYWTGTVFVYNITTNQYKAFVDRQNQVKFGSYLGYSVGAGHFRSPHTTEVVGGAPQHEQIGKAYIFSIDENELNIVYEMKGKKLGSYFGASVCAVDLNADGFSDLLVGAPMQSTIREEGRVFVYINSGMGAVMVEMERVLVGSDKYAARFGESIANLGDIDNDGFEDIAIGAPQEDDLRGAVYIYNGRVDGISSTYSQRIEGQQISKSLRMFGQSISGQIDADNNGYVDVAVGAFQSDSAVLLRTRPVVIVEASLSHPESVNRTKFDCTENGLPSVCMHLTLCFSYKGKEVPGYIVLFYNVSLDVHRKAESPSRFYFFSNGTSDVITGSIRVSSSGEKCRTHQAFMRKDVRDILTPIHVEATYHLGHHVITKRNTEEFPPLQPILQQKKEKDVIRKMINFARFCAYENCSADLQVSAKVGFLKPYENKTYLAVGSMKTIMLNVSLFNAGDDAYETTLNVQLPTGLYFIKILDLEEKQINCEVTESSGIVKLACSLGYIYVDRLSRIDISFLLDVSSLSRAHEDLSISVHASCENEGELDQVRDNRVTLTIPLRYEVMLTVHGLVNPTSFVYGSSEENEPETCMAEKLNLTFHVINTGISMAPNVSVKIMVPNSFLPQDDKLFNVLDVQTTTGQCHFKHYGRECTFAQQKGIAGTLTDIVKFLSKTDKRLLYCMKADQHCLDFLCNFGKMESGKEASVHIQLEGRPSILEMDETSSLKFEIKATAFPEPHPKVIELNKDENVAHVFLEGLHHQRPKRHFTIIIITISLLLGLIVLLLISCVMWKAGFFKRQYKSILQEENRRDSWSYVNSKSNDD
# T1 sequence (P09055 21-798): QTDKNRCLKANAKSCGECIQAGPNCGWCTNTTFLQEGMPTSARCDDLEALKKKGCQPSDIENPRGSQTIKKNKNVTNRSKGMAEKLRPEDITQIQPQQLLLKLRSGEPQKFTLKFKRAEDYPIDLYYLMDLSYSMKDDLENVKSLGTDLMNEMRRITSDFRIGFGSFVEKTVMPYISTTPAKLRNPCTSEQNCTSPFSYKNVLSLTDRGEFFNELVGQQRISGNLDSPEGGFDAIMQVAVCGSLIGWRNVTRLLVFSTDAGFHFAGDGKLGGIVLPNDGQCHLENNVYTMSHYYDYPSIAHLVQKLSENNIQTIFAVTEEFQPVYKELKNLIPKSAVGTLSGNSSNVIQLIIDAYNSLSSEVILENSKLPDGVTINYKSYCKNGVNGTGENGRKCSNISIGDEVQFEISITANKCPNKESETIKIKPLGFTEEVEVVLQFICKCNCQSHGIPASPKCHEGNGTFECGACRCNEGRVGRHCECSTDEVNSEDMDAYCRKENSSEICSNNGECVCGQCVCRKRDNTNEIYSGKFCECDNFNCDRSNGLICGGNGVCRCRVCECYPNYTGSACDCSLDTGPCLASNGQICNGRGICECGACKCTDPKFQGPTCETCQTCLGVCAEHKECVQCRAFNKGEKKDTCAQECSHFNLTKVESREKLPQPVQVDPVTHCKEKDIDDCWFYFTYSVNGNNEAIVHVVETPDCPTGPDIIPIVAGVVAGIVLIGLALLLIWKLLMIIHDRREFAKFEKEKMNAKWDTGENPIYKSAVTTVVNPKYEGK
compound,measurement,setting,value
CCOCc1cc(OC)c(-c2ccc(C[C@H](NC(=O)c3c(F)cccc3F)C(=O)O)cc2)c(OC)c1 [firategrast],Effect of competitor on LLP2A-Cy5 cell binding,[1],competitively inhibited
Cc1ccccc1NC(=O)Nc1ccc(CC(=O)N(C)[C@@H](CC(C)C)C(=O)NCC[C@H](NC(=O)[C@@H]2CCCN2S(=O)(=O)c2cc(Cl)cc(Cl)c2)C(=O)O)cc1 [BIO5192],Effect on LLP2A-Cy5 cell binding,[2],blocked
^64Cu-CB-TE1A1P-PEG4-LLP2A [^64Cu-LLP2A],Tumor uptake when coinjected with blocker,VLA-4 [3]; coinjected with a 200-fold excess of cold-LLP2A,reduced to the background levels
same,Tumor uptake,"VLA-4 [3]; subcutaneous 5TGM1-GFP model, i.v. injection of 0.48 MBq, PET at 24 h",excellent tumor uptake
same,"Urine excreted, expressed as residence time",[4]; 1-h void assumption,14.01 h
same,"Blood clearance half-life, fast component","[4]; dual-exponential fit of blood time-activity curve, mice",6 min
same,Residence time from area under the curve of urine data,[4]; urine collected in metabolic cages,14.46 h
same,Bladder dose,[5]; 1-h bladder-voiding interval,0.094 mGy/MBq
same,Red marrow dose,[5]; 1-h bladder-voiding interval,0.005 mGy/MBq
same,"Human radiation dose estimate, urinary bladder wall (dose-limiting organ)","[5]; as stated in abstract and discussion, void interval not stated",0.200 mGy/MBq
same,"Human radiation dose estimate, red marrow","[5]; as stated in abstract, void interval not stated",0.006 mGy/MBq
same,Maximum injection,[5]; assuming maximum permissible dose of 50 mGy to the bladder wall,532 MBq
same,Uptake in the spleen of α4 -/- mice,VLA-4 [6],negligible uptake
